Source: PubChem BioAssay
PRMT1 inh: PRMT1 (human) inhibition, primary screen; recombinant PRMT1, activity-based probe fluorescence polarization; inhibition, % at 2.79 µM; 1.3% of 370,000 active; AID 652257;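 active means inhibition above about 21% made by adding two undisclosed values, limit read from the data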
Target sequence (Q99873 whole entry, looked up): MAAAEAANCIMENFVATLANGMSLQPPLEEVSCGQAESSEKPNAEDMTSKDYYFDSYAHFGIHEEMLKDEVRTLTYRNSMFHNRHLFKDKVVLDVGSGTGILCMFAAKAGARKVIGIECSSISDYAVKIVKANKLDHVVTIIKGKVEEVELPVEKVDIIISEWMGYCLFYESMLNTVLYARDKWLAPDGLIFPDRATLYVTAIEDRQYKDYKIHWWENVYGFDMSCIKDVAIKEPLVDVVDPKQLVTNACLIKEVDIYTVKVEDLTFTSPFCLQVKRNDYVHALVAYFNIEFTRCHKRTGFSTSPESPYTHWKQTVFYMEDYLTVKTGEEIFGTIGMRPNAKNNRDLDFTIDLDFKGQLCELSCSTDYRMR
SIAE primary: inhibitors of human sialic acid acetylesterase SIAE; AID 1053197; SIAE FP-Rh probe binding, fluorescence polarization; 0.69% of 370,000 active; Q9HAT2; inhibition, % at 9.66 µM;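 active means inhibition above a cutoff: mean of compounds within the control limits plus 3 SD of those, cut at about 17% in these data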
RBBP9 inhibitor: blocks human serine hydrolase RBBP9; O75884; recombinant RBBP9, FP-Rh probe fluorescence polarization; inhibition, % at 7.94 µM; 0.2% of 220,000 active;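 active means inhibition above the campaign mean of all tested compounds plus 3 SD, cut at about 14% in these data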
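Test system – recombinant human RBBP9 · Input – RBBP9 2.5 µM in dispensing solution, pre-mixing · Medium – Tris buffer pH 8.0, NaCl, Pluronic · Schedule – preincubation 30 min plus labeling 45 min at 25 °C · Measured by – fluorescence polarization · Measure – % inhibition · Controls – DMSO and no-protein wells · Replicates – one well per compound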
PAD4 FP inh: PAD4 (human) enzyme inhibition. Q9UM07. recombinant PAD4, RCA probe fluorescence polarization. inhibition, % at 6.36 µM. 0.41% of 330,000 active;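 active means percent inhibition above a cutoff equal to the mean of all tested compounds plus 3 SD, cut at about 15% in these data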
GSTO1 counter: counter-screen for RBBP9 inhibitors: inhibitors of human GSTO1. P78417. 1.1% of 300,000 active. recombinant GSTO1, activity-based probe fluorescence polarization. inhibition, % at 5.96 µM. AID 1974;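 active means inhibition above the campaign mean inhibition plus 3 SD, cut at about 35% in these data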
Target sequence (P78417 whole entry, looked up): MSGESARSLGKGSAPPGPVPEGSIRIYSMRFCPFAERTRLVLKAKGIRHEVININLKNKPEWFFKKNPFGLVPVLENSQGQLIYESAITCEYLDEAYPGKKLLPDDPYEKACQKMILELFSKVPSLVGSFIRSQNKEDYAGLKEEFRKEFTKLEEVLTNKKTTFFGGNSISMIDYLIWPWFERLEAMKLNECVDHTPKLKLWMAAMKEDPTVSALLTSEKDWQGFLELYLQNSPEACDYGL
SIAE inh conf: confirmation of human SIAE inhibitors. shares compounds with SIAE primary. SIAE FP-Rh activity-based probe, fluorescence polarization. inhibition, % at 9.66 µM. 13% of 2,300 active;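 active means mean inhibition of the replicates above the hit cutoff set in the primary screen, cut at about 17% in these data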;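 further: inhibitors lower polarization as more probe stays unbound to SIAE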
Hits are given with their value; - = inactive; . = no result given. The list is not random: actives were taken first. Their share in the collection is about 2.7%.

SMILES | PRMT1 inh | SIAE primary | RBBP9 inhibitor | PAD4 FP inh | GSTO1 counter | SIAE inh conf
Cc1ccc(-c2nn(-c3ccccc3)cc2C(N)=O)o1 | - | - | - | - | - | .
COCCCNC(=O)C[C@H]1C[C@@]2(C(=O)OC)C(=C[C@H](COCc3ccccc3)O[C@@H]2C)N(Cc2ccc3c(c2)OCO3)C1=O | - | 29.4 | . | . | . | -
COc1ccc(NS(=O)(=O)c2cc(N)ccc2N2CCCCC2)cc1 | - | - | . | - | . | .
CCN(CC)C(=O)c1ccc(CS(=O)(=O)c2ccc(OC)cc2)o1 | - | - | - | - | - | .
CCCn1cnc2cc(NCc3cccc(OC)c3O)ccc21 | - | 24.6 | - | - | - | -
CC(C)c1nnc(NC(=O)CCC(=O)N2CCN(Cc3ccccc3)CC2)s1 | - | - | - | - | - | .
COc1cccc(C(=O)NCCn2ccc3ccccc32)c1 | - | - | - | - | - | .
CCC1(c2ccc(F)cc2)NC(=O)N(CC(=O)N(C)C2CCS(=O)(=O)C2)C1=O (stereo not drawn) | - | 21.2 | . | - | - | -
CSCc1cc(N2CCCC2)nc(-c2ccccc2)n1 | - | 19 | - | - | - | -
O=C(Nc1cccc(F)c1)/C(=C\c1cccnc1)NC(=O)c1ccco1 | - | - | - | - | - | .
Cc1[nH]c(C)c(C(=O)/C=C/c2ccc([N+](=O)[O-])cc2)c1C | - | 24.6 | . | - | - | -
CCOC(=O)C(C)N1CC(=O)N(c2ccccc2)C1=O (stereo not drawn) | - | 17.6 | . | - | - | -
CN(C)c1ccc(NC(=O)C2C3C=CC(C3)C2C(=O)O)cc1 (stereo not drawn) | - | 23.3 | . | . | . | -
Cc1ccc(OCCn2cc(C=O)c3ccccc32)cc1 | - | - | . | - | - | .
O=C(Cn1cnc2ccccc2c1=O)N1CCCCC1 | - | - | . | . | . | .
Cc1ccc(S(=O)(=O)N(C)C)cc1NC(=O)COC(=O)C1(c2ccccc2)CC1 | - | - | . | - | - | .
Cc1cc(C(=O)N2CCCC(N3CCN(c4cccc(C(F)(F)F)c4)CC3)C2)nn1C (stereo not drawn) | - | - | . | - | - | .
CC1CCN(C(=O)CSc2nc(C(C)C)nc3c2c(=O)n(C)c(=O)n3C)CC1 | - | - | . | - | - | .
C/C(=N\NC(=O)Cc1csc(N2CCOCC2)n1)c1ccccc1 | - | 20.8 | - | - | - | -
O=S(N1CCc2ccccc21)C12CC3CC(CC(C3)C1)C2 (stereo not drawn) | - | 22.9 | - | - | - | -
Cc1oc2cc(O)ccc2c(=O)c1Oc1ccc(F)cc1 | - | - | . | - | - | .
Cc1c(NC(=S)NC(=O)c2cccc([N+](=O)[O-])c2)c(=O)n(-c2ccccc2)n1C | - | - | . | - | - | .
O=C(NCC(=O)N1CCN(c2ncccn2)CC1)c1ccc(F)cc1 | - | 22.5 | . | - | . | -
COc1cccc(C(=O)Nc2ccc(NC(=O)C(C)C)nc2)c1 | - | - | - | - | - | .
COc1ccc(N2CCN(C(=O)CN3CCN(c4nc(-c5ccc(F)cc5)cs4)CC3)CC2)cc1 | - | 28.1 | - | - | - | -
SMILES | PRMT1 inh | SIAE primary | RBBP9 inhibitor | PAD4 FP inh | GSTO1 counter | SIAE inh conf
Cc1[nH]c2ccccc2c1/C=N/NC(=S)NC(C)C | - | 20.0 | - | - | - | -
O=C(CSc1nnc(SCc2ccccc2Cl)s1)N/N=C/c1c[nH]c2ccccc12 | - | 28.4 | - | - | - | -
O=C(Oc1cccc2c(O)cccc12)c1ccco1 | - | 17.8 | . | . | . | -
Cc1ccc(S(=O)(=O)N2CCN(c3ccccc3)CC2)c(C)c1 | - | 22 | . | - | - | -
O=C(CN1CCN(C(=O)c2ccccc2)CC1)Nc1ccc(Br)cn1 | - | - | - | - | - | .
Cc1ccc(N2CC(O)(c3cccs3)[N+]3=C2CCCC3)cc1 (stereo not drawn) | - | - | - | - | - | .
O=C(CC[C@H]1O[C@@H](n2cnc3c(NC(=O)c4ccccc4)ncnc32)[C@H](O)[C@@H]1O)NCC1CCN(Cc2ccccc2)CC1 | - | 34.1 | . | . | . | 26.9
O=C(O)/C=C\C(=O)Nc1ccc(N2CCN(c3ccc(Cl)c(Cl)c3)CC2)cc1 | - | 26.6 | - | - | - | -
c1ccc(-c2nc3ccccc3[nH]2)cc1 | - | - | . | - | - | .
Cc1ccc(N2CC(C(=O)NCc3cccs3)CC2=O)cc1C (stereo not drawn) | - | - | - | - | - | .
CCc1ccc(NC(=O)C(C)Sc2nnc(CN3CCCC3)o2)cc1 (stereo not drawn) | - | 18.8 | . | - | . | -
COc1ccc(C(=O)NCCn2ccc3ccccc32)cc1OC | - | 21.6 | - | - | - | -
Nc1cc(N)cc(-c2nc3ccccc3[nH]2)c1 | - | 31 | - | - | - | -
C/C(=N\Nc1nc2ccccc2[nH]1)c1cc2ccccc2o1 | - | 24.0 | - | - | - | -
Cc1cc([N+](=O)[O-])nn1Cc1ccc(C(=O)N/N=C/c2ccc(O)cc2O)cc1 | - | 19.1 | - | - | - | -
COc1ccc(/C=N/NC(=O)c2cc3c(OC)ccc(OC)c3[nH]2)cc1O | - | 23.7 | . | - | - | -
Cc1cc(C)cc(N/C(N)=N/c2nc(C)cc(C)n2)c1 | - | 22.6 | - | - | - | -
COc1ccc(C)cc1Nc1n[n+](C)c(-c2ccc(O)cc2O)s1 | - | - | . | - | - | .
Cc1ccc(C(C)C)c(OCc2ccc(C(=O)N/N=C/c3ccc(O)c(O)c3)cc2)c1 | - | 25.8 | - | - | - | -
Cc1c(C2(O)CCCCC2)[nH]c2ccc(C#N)cc12 | - | 17.9 | . | - | . | -
COc1cccc(CNC(=O)CSc2ccc(-c3ccco3)nn2)c1 | - | - | - | - | - | .
O=[N+]([O-])c1ccc(-c2nc3ccc([N+](=O)[O-])cc3[nH]2)cc1 | - | 18 | - | - | - | -
Clc1ccc(Nc2nc(C3CC3)cs2)cc1 | - | 20 | - | - | - | -
O=C(CCn1cnnn1)N1CCCC(Nc2ccc(F)c(F)c2)C1 (stereo not drawn) | - | - | . | - | - | .
Cc1ccc(C(=O)NC2CCN(S(=O)(=O)c3ccc(F)cc3)CC2)cc1 | - | - | . | - | - | .
SMILES | PRMT1 inh | SIAE primary | RBBP9 inhibitor | PAD4 FP inh | GSTO1 counter | SIAE inh conf
Cc1ccccc1Nc1sc(C(=O)Nc2cccc(Cl)c2)c(N)c1C(N)=O | - | - | - | . | . | .
NNC(=O)c1ccc(Cn2cccn2)o1 | - | 21.1 | - | - | - | -
Cc1cc(N2CC(C(=O)NCc3cccs3)CC2=O)ccc1C(C)C (stereo not drawn) | - | 18.0 | - | - | - | -
Cn1c(OCC2CCCO2)nc2cc(-c3ccccc3)sc2c1=O (stereo not drawn) | - | - | . | . | . | .
Cc1nnc(SCC(=O)N2CCOCC2)n1C | - | - | - | - | - | .
CCn1c(SCCC(=O)O)nnc1-c1cccnc1 | - | - | - | - | - | .
CCN(Cc1ccc2c(c1)OCO2)C(=O)CSc1ncnc2sccc12 | - | - | . | - | . | .
N#CC(C#N)=C1C=C2C=C(N3CCCCCC3)CCC2CC1 (stereo not drawn) | - | 28 | - | . | . | 22
Cc1c(C(=O)N2CCCCC2)c(S(=O)(=O)N(C)Cc2ccccc2)c(C)n1C | - | 22.9 | . | - | - | -
